Reference: PubChem BioAssay AID602407 (Southern Research Specialized Biocontainment Screening …, 2012)
The source made the active and inactive calls.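 How the source made its calls: active means inhibition of 30% or more at any tested concentration; inactive means the rest.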

target: Cytosol aminopeptidase (Homo sapiens) (UniProt P28838); assay: human M17 leucine aminopeptidase inhibitors, dose response, counter-screen for PfM17LAP inhibitor project, biochemical, QFRET fluorogenic substrate (AID 602407); conditions: recombinant human M17LAP, H-Leu-NHMec fluorogenic cleavage
Outline: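 Assay system: purified recombinant human M17 leucine aminopeptidase (M17LAP); incubation: 90 min reaction, room temperature; measured by: fluorescence of released NHMec, excitation 370 nm, emission 460 nm; measure: % inhibition and IC50 from constrained four-parameter fit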

Sequence of Cytosol aminopeptidase (Homo sapiens) (P28838 whole entry, looked up): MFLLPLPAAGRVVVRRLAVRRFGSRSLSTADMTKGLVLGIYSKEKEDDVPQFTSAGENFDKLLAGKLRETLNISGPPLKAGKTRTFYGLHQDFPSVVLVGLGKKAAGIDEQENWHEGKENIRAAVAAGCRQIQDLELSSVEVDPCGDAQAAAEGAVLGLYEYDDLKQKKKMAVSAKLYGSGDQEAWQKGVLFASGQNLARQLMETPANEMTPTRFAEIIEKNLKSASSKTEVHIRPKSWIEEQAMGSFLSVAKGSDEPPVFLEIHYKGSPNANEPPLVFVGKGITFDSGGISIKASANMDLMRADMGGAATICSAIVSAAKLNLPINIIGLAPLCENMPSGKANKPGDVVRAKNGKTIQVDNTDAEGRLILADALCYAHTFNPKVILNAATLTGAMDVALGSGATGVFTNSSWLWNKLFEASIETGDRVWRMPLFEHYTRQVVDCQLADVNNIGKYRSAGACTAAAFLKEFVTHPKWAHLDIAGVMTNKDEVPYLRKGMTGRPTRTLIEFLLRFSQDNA

| SMILES | IC50 [nM] |
| --- | --- |
| CCCOc1ccc(CC(=O)NO)cc1 | 490 |
| CCCCOc1ccc(C(C)C(=O)NO)cc1 (stereo not drawn) | 530 |
| O=C(NO)c1ccc2ccccc2c1 | 8380 |

The next lines start with the values.

| IC50 [nM] | SMILES |
| --- | --- |
| 380 | CCC(C)Oc1ccc(CC(=O)NO)cc1 (stereo not drawn) |
| 2770 | CCCCOc1cccc(CC(=O)NO)c1 |

same assay, conditions: recombinant human M17LAP, H-Leu-NHMec fluorogenic cleavage; at 100 µM (top of the series)

| SMILES | inhibition |
| --- | --- |
| CCCCOc1ccc(C(C)(C)C(=O)NO)cc1 | inactive |
| CCCCOc1ccc(CN(O)C(=O)c2ccccc2)cc1 | inactive |
| CCCOc1ccc(CC(=O)O)cc1 | inactive |
| CCCCOc1ccc(C(C)C(=O)OC)cc1 (stereo not drawn) | inactive |

More lines, now with the values ahead:

| inhibition | SMILES |
| --- | --- |
| inactive | CN(C)CCOc1ccc(CC(=O)O)cc1 |
| inactive | CCCCOc1ccc(C(C)(C)C(=O)O)cc1 |
| inactive | CCCCOc1ccc(CN(O)C(C)=O)cc1 |
| inactive | CCCCOc1cccc(CC(=O)OC)c1 |
